Format in all cases: functional
Assay [1] relates to Pseudomonas aeruginosa. The assay can be described thus: Intrinsic antibacterial activity against Pseudomonas aeruginosa. An outline of the steps:
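Tested alone for antibacterial activity against P. aeruginosa PAM1723, a strain that overexpresses the MexAB-OprM pump and has MexCD-OprJ and MexEF-OprN genetically disrupted; MIC in µg/mL.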

Assay [2] deals with Pseudomonas aeruginosa. The assay can be described thus: Minimum inhibitory concentration Pseudomonas aeruginosa in presence of LVFX substrate, (100% growth inhibition). An outline of the steps: (§1)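 Potentiation of levofloxacin (LVFX), a MexAB-OprM substrate, against P. aeruginosa PAM1723 (MexAB-OprM overexpressed; MexCD-OprJ and MexEF-OprN genetically disrupted). Value is the inhibitor concentration (µg/mL) giving 4-fold (MPC4) or 8-fold (MPC8) potentiation.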

Assay [3] relates to Pseudomonas aeruginosa. The assay can be described thus: Minimum concentration of inhibitor required to reduce (potentiate) the activity of antibacterial drug aztreonam by 8-fold in absence of human serum using Pseudomonas aeruginosa, value reported is for 100% growth inhibition. Put shortly:
(§2)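 Potentiation of aztreonam, a MexAB-OprM substrate, against P. aeruginosa PAM1723 (MexAB-OprM overexpressed; MexCD-OprJ and MexEF-OprN genetically disrupted). Run without HSA and with 0.125% human serum albumin. Value is the inhibitor concentration (µg/mL) giving 8-fold potentiation (MPC8).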

The test system of assay [4] is Pseudomonas aeruginosa. Briefly: Minimum inhibitory concentration against Pseudomonas aeruginosa in presence of LVFX substrate, (100% growth inhibition). Put shortly: as §1
Assay [5] relates to Pseudomonas aeruginosa. Briefly: Minimum inhibitory concentration against Pseudomonas aeruginosa in presence of aztreonam substrate and with 0.125% human serum albumin, (100% growth inhibition). An outline of the steps: as §2
Assay [6] relates to Pseudomonas aeruginosa. The assay can be described thus: Minimum inhibitory concentration against Pseudomonas aeruginosa in presence of aztreonam substrate and with out human serum albumin, (100% growth inhibition). An outline of the steps: as §2
The species entered for the next assay is Rattus norvegicus. The assay can be described thus: Serum protein binding of compound was evaluated using rat serum.

A value given as a limit tells only on which side of the number the result lay.

The MIC is the lowest concentration found to suppress growth. The low end stands for inhibition by little substance, the high end for a need for much substance.

In the assay on Pseudomonas aeruginosa [1], `CC(C)c1csc(CCc2ccn3c(=O)c(/C=C/C(=O)O)c(NCCc4ccc(F)cc4)nc3c2)n1` displayed an MIC above 320 µg/mL. In addition, in the assay on Pseudomonas aeruginosa [2], the MPC4 turned out to be 8 µg/mL. The MPC8 with Pseudomonas aeruginosa [3], in the assay on Pseudomonas aeruginosa [4] and in the assay on Pseudomonas aeruginosa [5] was above 32 µg/mL throughout.
Take `CC(C)c1csc(CCc2ccn3c(=O)c(/C=C/C(=O)O)c(N4CCOCC4)nc3c2)n1`: the MIC in the assay with Pseudomonas aeruginosa [1] is above 320 µg/mL. Moreover, in the assay with Pseudomonas aeruginosa [2], the MPC4 was 2 µg/mL. Further, the MPC8 in the assay on Pseudomonas aeruginosa [4] was 16 µg/mL; in the assay on Pseudomonas aeruginosa [5] it was 32 µg/mL; in the assay on Pseudomonas aeruginosa [6], 16 µg/mL. The Binding in the assay filed under Rattus norvegicus is 92%.

For the origin of these results see ChEMBL document CHEMBL1147403, “MexAB-OprM specific efflux pump inhibitors in Pseudomonas aeruginosa. Part 3: Optimization of potency in the pyridopyrimidine series through the application of a pharmacophore model” (2004).
